Measured values published in ChEMBL document CHEMBL1629690, “Development of hexadecyloxypropyl tenofovir (CMX157) for treatment of infection caused by wild-type and nucleoside/nucleotide-resistant HIV” (Antimicrob Agents Chemother, 2010).

Tested on: Human immunodeficiency virus 1
Experiment: Antiviral activity against HIV1 isolate 057 expressing wild type reverse transcriptase gene by phenosense assay
Format: functional, organism-based
Conditions: Human immunodeficiency virus 1, isolate 057
Outline: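 In the PhenoSense recombinant virus assay, virus was tested against increasing drug concentrations. EC50 came from the inhibition curve and was compared with a drug-sensitive reference virus.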

Compound	EC50
Nc1nc(=O)n([C@@H]2CS[C@H](CO)O2)cc1F [EMTRICITABINE]	1.6 µM

Tested on: Human immunodeficiency virus 1
Experiment: Antiviral activity against HIV1 isolate 060 harboring reverse transcriptase M41L/D67N/K70R/L210W/T215Y/K219E mutant gene by phenosense assay
Format: functional, organism-based
Conditions: Human immunodeficiency virus 1, isolate 060
Outline: (§1)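 Recombinant-virus PhenoSense HIV assay run on a panel of 30 NRTI-resistant HIV-1 mutants and two wild-type viruses. Each virus is tested across increasing drug concentrations to give an inhibition curve and EC50. Fold change is the test recombinant EC50 divided by the EC50 of the drug-sensitive wild-type reference virus.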

Compound	EC50
Nc1nc(=O)n([C@@H]2CS[C@H](CO)O2)cc1F [EMTRICITABINE]	11 µM

Tested on: Human immunodeficiency virus 1
Experiment: Antiviral activity against HIV1 isolate 063 harboring reverse transcriptase M41L/D67N/K70R/M184V/L210W/T215Y/K219E mutant gene by phenosense assay
Format: functional, organism-based
Conditions: Human immunodeficiency virus 1, isolate 063
Outline: as §1

Compound	EC50
Nc1nc(=O)n([C@@H]2CS[C@H](CO)O2)cc1F [EMTRICITABINE]	> 100 µM

Tested on: Human immunodeficiency virus 1
Experiment: Antiviral activity against HIV1 isolate 067 harboring reverse transcriptase A62V/D67G/T69SVG/V75I/T215I mutant gene by phenosense assay
Format: functional, organism-based
Conditions: Human immunodeficiency virus 1, isolate 067
Outline: as §1

Compound	EC50
Nc1nc(=O)n([C@@H]2CS[C@H](CO)O2)cc1F [EMTRICITABINE]	30 µM

Tested on: Human immunodeficiency virus 1
Experiment: Antiviral activity against HIV1 isolate 069 harboring reverse transcriptase D67E/T69SSG/V75M/M184V/L210W/T215Y mutant gene by phenosense assay
Format: functional, organism-based
Conditions: Human immunodeficiency virus 1, isolate 069
Outline: as §1

Compound	EC50
Nc1nc(=O)n([C@@H]2CS[C@H](CO)O2)cc1F [EMTRICITABINE]	> 100 µM

Tested on: Human immunodeficiency virus 1
Experiment: Antiviral activity against HIV1 isolate 071 harboring reverse transcriptase 65R/S68N/184V mutant gene by phenosense assay
Format: functional, organism-based
Conditions: Human immunodeficiency virus 1, isolate 071
Outline: as §1

Compound	EC50
Nc1nc(=O)n([C@@H]2CS[C@H](CO)O2)cc1F [EMTRICITABINE]	> 100 µM

Tested on: Human immunodeficiency virus 1
Experiment: Antiviral activity against HIV1 isolate 153 harboring reverse transcriptase L74V mutant gene by phenosense assay
Format: functional, organism-based
Conditions: Human immunodeficiency virus 1, isolate 153
Outline: as §1

Compound	EC50
Nc1nc(=O)n([C@@H]2CS[C@H](CO)O2)cc1F [EMTRICITABINE]	2.1 µM

Tested on: Human immunodeficiency virus 1
Experiment: Antiviral activity against HIV1 isolate 157 harboring reverse transcriptase L74V/M184V mutant gene by phenosense assay
Format: functional, organism-based
Conditions: Human immunodeficiency virus 1, isolate 157
Outline: as §1

Compound	EC50
Nc1nc(=O)n([C@@H]2CS[C@H](CO)O2)cc1F [EMTRICITABINE]	> 100 µM

Tested on: Human immunodeficiency virus 1
Experiment: Antiviral activity against HIV1 isolate 162 harboring reverse transcriptase A62V/V75I/F77L/Y115F/F116Y/Q151M/M184V mutant gene by phenosense assay
Format: functional, organism-based
Conditions: Human immunodeficiency virus 1, isolate 162
Outline: as §1

Compound	EC50
Nc1nc(=O)n([C@@H]2CS[C@H](CO)O2)cc1F [EMTRICITABINE]	> 100 µM

Tested on: Human immunodeficiency virus 1
Experiment: Antiviral activity against HIV1 isolate 180 harboring reverse transcriptase K65R mutant gene obtained as site-directed mutant of NL4-3 by phenosense assay
Format: functional, organism-based
Conditions: Human immunodeficiency virus 1, isolate 180
Outline: as §1

Compound	EC50
Nc1nc(=O)n([C@@H]2CS[C@H](CO)O2)cc1F [EMTRICITABINE]	13 µM

Tested on: Human immunodeficiency virus 1
Experiment: Antiviral activity against HIV1 isolate 188 harboring reverse transcriptase T215Y/M184V mutant gene by phenosense assay
Format: functional, organism-based
Conditions: Human immunodeficiency virus 1, isolate 188
Outline: as §1

Compound	EC50
Nc1nc(=O)n([C@@H]2CS[C@H](CO)O2)cc1F [EMTRICITABINE]	> 100 µM

Tested on: Human immunodeficiency virus 1
Experiment: Antiviral activity against HIV1 isolate 200 harboring reverse transcriptase M41L/L210W/T215Y mutant gene by phenosense assay
Format: functional, organism-based
Conditions: Human immunodeficiency virus 1, isolate 200
Outline: as §1

Compound	EC50
Nc1nc(=O)n([C@@H]2CS[C@H](CO)O2)cc1F [EMTRICITABINE]	4.2 µM

Tested on: Human immunodeficiency virus 1
Experiment: Antiviral activity against HIV1 isolate 201 harboring reverse transcriptase M41L/L210W/T215Y mutant gene by phenosense assay
Format: functional, organism-based
Conditions: Human immunodeficiency virus 1, isolate 201
Outline: as §1

Compound	EC50
Nc1nc(=O)n([C@@H]2CS[C@H](CO)O2)cc1F [EMTRICITABINE]	2.2 µM

Tested on: Human immunodeficiency virus 1
Experiment: Antiviral activity against HIV1 isolate 203 harboring reverse transcriptase M41L/L210W/T215Y/M184V mutant gene by phenosense assay
Format: functional, organism-based
Conditions: Human immunodeficiency virus 1, isolate 203
Outline: (§2)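 PhenoSense HIV recombinant virus assay: patient-derived HIV-1 with major NRTI resistance mutations tested against increasing drug concentrations to give inhibition curves. EC50 is the concentration giving 50% inhibition. Fold change is the test recombinant EC50 divided by the EC50 of a drug-sensitive wild-type reference virus. Panel of 30 NRTI-resistant isolates plus two wild-type viruses.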

Compound	EC50
Nc1nc(=O)n([C@@H]2CS[C@H](CO)O2)cc1F [EMTRICITABINE]	> 100 µM

Tested on: Human immunodeficiency virus 1
Experiment: Antiviral activity against HIV1 isolate 211 harboring reverse transcriptase D67N/K70R/T215F/K219E/M184V mutant gene by phenosense assay
Format: functional, organism-based
Conditions: Human immunodeficiency virus 1, isolate 211
Outline: as §2

Compound	EC50
Nc1nc(=O)n([C@@H]2CS[C@H](CO)O2)cc1F [EMTRICITABINE]	> 100 µM

Tested on: Human immunodeficiency virus 1
Experiment: Antiviral activity against HIV1 isolate 212 harboring reverse transcriptase L210W/T215Y mutant gene by phenosense assay
Format: functional, organism-based
Conditions: Human immunodeficiency virus 1, isolate 212
Outline: as §2

Compound	EC50
Nc1nc(=O)n([C@@H]2CS[C@H](CO)O2)cc1F [EMTRICITABINE]	2.6 µM

Tested on: Human immunodeficiency virus 1
Experiment: Antiviral activity against HIV1 isolate 215 harboring reverse transcriptase D67N/K70E mutant gene by phenosense assay
Format: functional, organism-based
Conditions: Human immunodeficiency virus 1, isolate 215
Outline: as §2

Compound	EC50
Nc1nc(=O)n([C@@H]2CS[C@H](CO)O2)cc1F [EMTRICITABINE]	3.4 µM
